# Reference: ChEMBL document CHEMBL4196123, “Discovery of an Orally Bioavailable Dual PI3K/mTOR Inhibitor Based on Sulfonyl-Substituted Morpholinopyrimidines” (ACS Med Chem Lett, 2018)
# The source made the active and inactive calls. The calls are words filed in the database; no cut-off is given here.
# Legend:
# HT-29 [1] = assay: Antitumor activity against human HT-29 cells harboring PIK3CA P449T mutant xenografted in Balb/c nu/nu mouse assessed as tumor growth inhibition at 3.75 mg/kg, po administered daily via gavage for 27 days relative to control; assay type: functional; details: HT-29, po, 648 h, read-out: TGI
# Outline: (§1)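 Balb/c nu/nu mice carrying HT-29 xenografts were dosed by daily oral gavage for 27 days, starting when mean tumor size was about 240 mm³; vehicle group as control. Tumor volume estimated over time, and TGI calculated after 27 days. Mean ± SEM, n = 6. Dunnett's multiple comparison test.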
# MCF7 = assay: Antiproliferative activity against human MCF7 cells harboring PIK3CA E545K mutant after 72 hrs by MTT assay; assay type: functional, cell-based; details: MCF7, 72 h
# Cytochrome P450 2C8 = Cytochrome P450 2C8 (Homo sapiens, UniProt P10632); assay: Inhibition of CYP2C8 in human liver microsomes using paclitaxel as substrate pretreated for 5 mins followed by NADPH addition and measured after 10 mins by LC-MS analysis; assay type: ADME
# Sequence of Cytochrome P450 2C8 (P10632 whole entry): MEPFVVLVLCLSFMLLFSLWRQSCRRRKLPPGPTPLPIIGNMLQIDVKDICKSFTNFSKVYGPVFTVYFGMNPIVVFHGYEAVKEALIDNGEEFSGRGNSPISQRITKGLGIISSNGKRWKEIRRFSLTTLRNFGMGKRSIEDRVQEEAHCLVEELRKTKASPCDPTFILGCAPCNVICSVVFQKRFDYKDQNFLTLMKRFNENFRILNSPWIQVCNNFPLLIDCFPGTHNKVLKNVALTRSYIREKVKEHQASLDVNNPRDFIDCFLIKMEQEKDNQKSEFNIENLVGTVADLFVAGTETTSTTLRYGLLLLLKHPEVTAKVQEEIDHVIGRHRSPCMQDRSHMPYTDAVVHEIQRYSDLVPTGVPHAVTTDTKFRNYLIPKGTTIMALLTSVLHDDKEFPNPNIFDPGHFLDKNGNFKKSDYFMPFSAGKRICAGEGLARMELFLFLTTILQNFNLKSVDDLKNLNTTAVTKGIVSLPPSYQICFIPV
# [2] = biological target: PI3-kinase p110-alpha/p85-alpha (Homo sapiens, UniProt P42336); assay: Inhibition of recombinant human full length N-terminal His-tagged p110alpha/p85alpha expressed in baculovirus expression system using PIP2 as substrate measured after 1 hr by Alexa633 Tracer-based fluorescence polarization assay
# Sequence of PI3-kinase p110-alpha/p85-alpha (Homo sapiens, UniProt P42336) (P27986 whole entry): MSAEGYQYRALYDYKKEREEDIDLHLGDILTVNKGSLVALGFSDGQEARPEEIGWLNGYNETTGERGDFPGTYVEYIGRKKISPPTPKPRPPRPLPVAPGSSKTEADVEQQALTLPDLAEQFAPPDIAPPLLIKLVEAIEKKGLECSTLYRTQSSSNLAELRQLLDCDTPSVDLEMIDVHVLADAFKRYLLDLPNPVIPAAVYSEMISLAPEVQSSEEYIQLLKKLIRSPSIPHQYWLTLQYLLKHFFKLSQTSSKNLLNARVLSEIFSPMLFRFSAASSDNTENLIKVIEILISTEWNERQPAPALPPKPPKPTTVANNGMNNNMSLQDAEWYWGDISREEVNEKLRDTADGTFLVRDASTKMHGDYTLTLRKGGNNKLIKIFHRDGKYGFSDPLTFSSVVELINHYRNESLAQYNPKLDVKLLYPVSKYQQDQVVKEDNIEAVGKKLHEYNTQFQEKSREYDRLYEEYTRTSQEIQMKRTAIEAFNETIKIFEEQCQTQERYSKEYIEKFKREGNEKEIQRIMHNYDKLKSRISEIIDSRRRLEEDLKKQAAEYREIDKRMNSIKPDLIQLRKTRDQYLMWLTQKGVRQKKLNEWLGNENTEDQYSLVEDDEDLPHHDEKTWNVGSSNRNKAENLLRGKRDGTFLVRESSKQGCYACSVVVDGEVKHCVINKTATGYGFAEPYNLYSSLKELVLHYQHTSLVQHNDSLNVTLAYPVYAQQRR
# Sequence of PI3-kinase p110-alpha/p85-alpha (Homo sapiens, UniProt P42336) (P42336 whole entry): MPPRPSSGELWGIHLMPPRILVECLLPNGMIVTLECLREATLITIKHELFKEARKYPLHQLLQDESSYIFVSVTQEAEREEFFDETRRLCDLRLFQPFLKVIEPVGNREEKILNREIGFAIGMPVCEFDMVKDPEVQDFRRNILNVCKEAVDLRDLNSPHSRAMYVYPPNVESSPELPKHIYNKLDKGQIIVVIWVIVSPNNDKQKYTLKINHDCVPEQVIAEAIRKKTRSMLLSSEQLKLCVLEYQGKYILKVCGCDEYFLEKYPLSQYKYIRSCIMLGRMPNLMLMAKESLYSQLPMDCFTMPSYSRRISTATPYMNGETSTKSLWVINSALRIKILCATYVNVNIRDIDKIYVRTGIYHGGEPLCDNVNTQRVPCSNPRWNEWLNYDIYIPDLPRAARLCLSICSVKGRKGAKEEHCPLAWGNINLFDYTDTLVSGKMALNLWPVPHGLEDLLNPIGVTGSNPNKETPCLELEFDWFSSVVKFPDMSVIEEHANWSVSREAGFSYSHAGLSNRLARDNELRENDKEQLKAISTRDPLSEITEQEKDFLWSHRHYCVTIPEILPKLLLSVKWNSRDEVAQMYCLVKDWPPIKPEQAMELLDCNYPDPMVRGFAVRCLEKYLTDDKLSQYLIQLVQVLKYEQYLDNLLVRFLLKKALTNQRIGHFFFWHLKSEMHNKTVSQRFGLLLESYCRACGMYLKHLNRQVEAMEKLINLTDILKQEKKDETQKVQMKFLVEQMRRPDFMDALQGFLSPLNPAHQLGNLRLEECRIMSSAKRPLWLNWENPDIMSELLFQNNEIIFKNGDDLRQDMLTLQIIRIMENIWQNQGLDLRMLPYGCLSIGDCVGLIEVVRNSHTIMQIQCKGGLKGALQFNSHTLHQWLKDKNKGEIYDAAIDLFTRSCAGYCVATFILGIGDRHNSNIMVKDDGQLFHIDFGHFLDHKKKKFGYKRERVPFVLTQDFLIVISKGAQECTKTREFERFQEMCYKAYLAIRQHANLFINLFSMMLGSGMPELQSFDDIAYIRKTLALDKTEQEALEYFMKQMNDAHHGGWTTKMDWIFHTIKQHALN
# Outline: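 PI3Kα enzyme inhibition; IC50 is the mean of duplicate measurements.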
# [3] = Intrinsic clearance in mouse liver microsomes at […] pretreated up to 45 mins followed by NADPH addition and measured by LC-MS/MS analysis; assay type: ADME, microsome; details: read-out: CLH
# Cytochrome P450 3A4 = Cytochrome P450 3A4 (Homo sapiens, UniProt P08684); assay: Inhibition of CYP3A4 in human liver microsomes using midazolam as substrate pretreated for 5 mins followed by NADPH addition and measured after 5 mins by LC-MS analysis; assay type: ADME
# Sequence of Cytochrome P450 3A4 (P08684 whole entry): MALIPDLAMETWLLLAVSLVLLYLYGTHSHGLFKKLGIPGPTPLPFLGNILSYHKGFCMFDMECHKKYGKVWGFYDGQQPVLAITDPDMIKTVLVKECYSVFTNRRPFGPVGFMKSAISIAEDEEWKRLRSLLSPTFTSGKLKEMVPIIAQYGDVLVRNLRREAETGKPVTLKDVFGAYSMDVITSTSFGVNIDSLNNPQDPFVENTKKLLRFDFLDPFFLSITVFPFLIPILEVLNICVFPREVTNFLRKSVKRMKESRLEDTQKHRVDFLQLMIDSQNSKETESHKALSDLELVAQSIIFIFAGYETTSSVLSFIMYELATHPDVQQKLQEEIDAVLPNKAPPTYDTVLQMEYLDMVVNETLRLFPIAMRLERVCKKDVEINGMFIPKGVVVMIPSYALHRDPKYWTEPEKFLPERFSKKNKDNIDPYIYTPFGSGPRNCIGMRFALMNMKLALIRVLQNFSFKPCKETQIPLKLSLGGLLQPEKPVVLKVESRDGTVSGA
# Cytochrome P450 2C9 = Cytochrome P450 2C9 (Homo sapiens, UniProt P11712); assay: Inhibition of CYP2C9 in human liver microsomes using diclofenac as substrate pretreated for 5 mins followed by NADPH addition and measured after 10 mins by LC-MS analysis; assay type: ADME
# [4] = biological target: PI3-kinase p110-delta/p85-alpha (Homo sapiens, UniProt O00329); assay: Inhibition of recombinant human full-length N-terminal His6-tagged p110delta/recombinant human full length p85alpha expressed in baculovirus infected Sf21 insect cells using PIP2 as substrate measured after 1 hr by Alexa633 Tracer-based fluorescence polarization assay
# [5] = Inhibition of PI3K in human PC3 cells assessed as reduction in AKT phosphorylation at Ser473 measured after 2 hrs by fluorescence assay; assay type: cell-based; details: PC-3, 2 h
# Cytochrome P450 1A2 = Cytochrome P450 1A2 (Homo sapiens, UniProt P05177); assay: Inhibition of CYP1A2 in human liver microsomes using phenacetin as substrate pretreated for 5 mins followed by NADPH addition and measured after 10 mins by LC-MS analysis; assay type: ADME
# [6] = Intrinsic clearance in human liver microsomes at […] pretreated up to 45 mins followed by NADPH addition and measured by LC-MS/MS analysis; assay type: ADME, microsome; details: read-out: CLH
# [7] = Apparent permeability across basolateral to apical side in human Caco2 cells measured after 90 mins by LC-MS/MS analysis; assay type: ADME, cell-based; details: Caco-2
# [8] = Half life in CD1 mouse at 10 mg/kg, po administered via gavage by LC-MS/MS analysis; assay type: ADME, organism-based; details: in vivo
# HT-29 [9] = assay: Antitumor activity against human HT-29 cells harboring PIK3CA P449T mutant xenografted in Balb/c nu/nu mouse assessed as tumor growth inhibition at 7.5 mg/kg, po administered daily via gavage for 27 days relative to control; assay type: functional; details: HT-29, po, 648 h, read-out: TGI; outline: as §1
# [10] = biological target: Serine/threonine-protein kinase ATR (Homo sapiens) (UniProt Q13535); assay: Inhibition of ATR in human HT-29 cells assessed as reduction in camptothecin-induced Chk1 phosphorylation at Ser345 residue at 10 uM pretreated for 1 hr followed by camptothecin addition; assay type: cell-based
# Outline: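 HT-29 cells were pretreated with compound for 1 h, then exposed to camptothecin to induce DNA damage. ATR activity was read as phosphorylation of its substrate Chk1, with total Chk1 and β-actin as internal controls. […] served as reference inhibitor.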
# HUVEC = assay: Cytotoxicity against HUVEC after 72 hrs by MTT assay; assay type: cell-based; details: Homo sapiens
# [11] = Tmax in CD1 mouse at 10 mg/kg, po administered via gavage by LC-MS/MS analysis; assay type: ADME, organism-based; details: in vivo
# [12] = AUClast in CD1 mouse at 10 mg/kg, po administered via gavage by LC-MS/MS analysis; assay type: ADME, organism-based; set-up: dose 10 mg/kg, time 0 - last, route oral; details: in vivo
# [13] = Apparent permeability across apical to basolateral side in human Caco2 cells measured after 90 mins by LC-MS/MS analysis; assay type: ADME, cell-based; details: Caco-2
# [14] = Cmax in CD1 mouse at 10 mg/kg, po administered via gavage by LC-MS/MS analysis; assay type: ADME, organism-based; set-up: dose 10 mg/kg, route oral; details: in vivo
# [15] = biological target: Phosphatidylinositol 4,5-bisphosphate 3-kinase catalytic subunit alpha isoform (Homo sapiens, UniProt P42336, H1047R); assay: Inhibition of p110alpha H1047R mutant (unknown origin)
# Cytochrome P450 2C19 = Cytochrome P450 2C19 (Homo sapiens, UniProt P33261); assay: Inhibition of CYP2C19 in human liver microsomes using S-Mephenytoin as substrate pretreated for 5 mins followed by NADPH addition and measured after 45 mins by LC-MS analysis; assay type: ADME
# Sequence of Cytochrome P450 2C19 (P33261 whole entry): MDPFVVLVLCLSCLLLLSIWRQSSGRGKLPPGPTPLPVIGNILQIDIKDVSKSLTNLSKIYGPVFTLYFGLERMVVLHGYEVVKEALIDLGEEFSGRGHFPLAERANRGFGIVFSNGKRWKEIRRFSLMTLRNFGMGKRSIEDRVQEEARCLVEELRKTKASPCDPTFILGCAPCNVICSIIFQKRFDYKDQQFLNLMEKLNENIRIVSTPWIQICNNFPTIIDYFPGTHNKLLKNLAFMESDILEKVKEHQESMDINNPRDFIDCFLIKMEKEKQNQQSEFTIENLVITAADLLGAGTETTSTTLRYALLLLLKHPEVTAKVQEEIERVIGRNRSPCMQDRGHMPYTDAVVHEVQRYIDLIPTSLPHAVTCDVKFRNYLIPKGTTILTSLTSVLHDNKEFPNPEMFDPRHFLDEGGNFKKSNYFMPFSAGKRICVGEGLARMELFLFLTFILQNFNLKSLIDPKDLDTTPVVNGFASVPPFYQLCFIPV
# [16] = Efflux ratio of apparent permeability from basolateral to apical side over apical to basolateral side in human Caco2 cells after 90 mins by LC-MS/MS analysis; assay type: ADME, cell-based; details: Caco-2
# Cytochrome P450 2B6 = Cytochrome P450 2B6 (Homo sapiens, UniProt P20813); assay: Inhibition of CYP2B6 in human liver microsomes using bupropion as substrate pretreated for 5 mins followed by NADPH addition and measured after 10 mins by LC-MS analysis; assay type: ADME
# [17] = biological target: PI3-kinase p110-alpha/p85-alpha (Homo sapiens, UniProt P42336, E542K); assay: Inhibition of recombinant human His-tagged p85alpha/p110alpha E542K mutant expressed in insect cells
# Mus musculus = assay: Toxicity in Balb/c nu/nu mouse xenografted with human HT-29 cells harboring PIK3CA P449T mutant assessed as body weight loss at 7.5 mg/kg, po administered daily via gavage for 27 days relative to control; assay type: organism-based; details: in vivo, 648 h
# Outline: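 Balb/c nu/nu mice with HT-29 xenografts (mean tumor about 240 mm³) received daily oral gavage for 27 days. Body weight change was measured and plotted over time. Mean ± SEM, n = 6.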
# [18] = biological target: Voltage-gated inwardly rectifying potassium channel KCNH2 (Homo sapiens, UniProt Q12809); assay: Inhibition of recombinant human ERG expressed in CHO cells by automated whole cell patch clamp Qpatch method; assay type: cell-based
# [19] = biological target: PI3-kinase p110-alpha/p85-alpha (Homo sapiens, UniProt P42336, E545K); assay: Inhibition of recombinant human His-tagged p85alpha/p110alpha E545K mutant expressed in insect cells
# PI3K p110 beta/p85 alpha = PI3K p110 beta/p85 alpha (Homo sapiens, UniProt P42338); assay: Inhibition of recombinant human full-length N-terminal His6-tagged p110beta/recombinant human full length p85alpha expressed in baculovirus infected Sf21 insect cells using PIP2 as substrate measured after 1 hr by Alexa633 Tracer-based fluorescence polarization assay
# Sequence of PI3K p110 beta/p85 alpha (P27986 whole entry): as the sequence (P27986 whole entry) above
# Sequence of PI3K p110 beta/p85 alpha (P42338 whole entry): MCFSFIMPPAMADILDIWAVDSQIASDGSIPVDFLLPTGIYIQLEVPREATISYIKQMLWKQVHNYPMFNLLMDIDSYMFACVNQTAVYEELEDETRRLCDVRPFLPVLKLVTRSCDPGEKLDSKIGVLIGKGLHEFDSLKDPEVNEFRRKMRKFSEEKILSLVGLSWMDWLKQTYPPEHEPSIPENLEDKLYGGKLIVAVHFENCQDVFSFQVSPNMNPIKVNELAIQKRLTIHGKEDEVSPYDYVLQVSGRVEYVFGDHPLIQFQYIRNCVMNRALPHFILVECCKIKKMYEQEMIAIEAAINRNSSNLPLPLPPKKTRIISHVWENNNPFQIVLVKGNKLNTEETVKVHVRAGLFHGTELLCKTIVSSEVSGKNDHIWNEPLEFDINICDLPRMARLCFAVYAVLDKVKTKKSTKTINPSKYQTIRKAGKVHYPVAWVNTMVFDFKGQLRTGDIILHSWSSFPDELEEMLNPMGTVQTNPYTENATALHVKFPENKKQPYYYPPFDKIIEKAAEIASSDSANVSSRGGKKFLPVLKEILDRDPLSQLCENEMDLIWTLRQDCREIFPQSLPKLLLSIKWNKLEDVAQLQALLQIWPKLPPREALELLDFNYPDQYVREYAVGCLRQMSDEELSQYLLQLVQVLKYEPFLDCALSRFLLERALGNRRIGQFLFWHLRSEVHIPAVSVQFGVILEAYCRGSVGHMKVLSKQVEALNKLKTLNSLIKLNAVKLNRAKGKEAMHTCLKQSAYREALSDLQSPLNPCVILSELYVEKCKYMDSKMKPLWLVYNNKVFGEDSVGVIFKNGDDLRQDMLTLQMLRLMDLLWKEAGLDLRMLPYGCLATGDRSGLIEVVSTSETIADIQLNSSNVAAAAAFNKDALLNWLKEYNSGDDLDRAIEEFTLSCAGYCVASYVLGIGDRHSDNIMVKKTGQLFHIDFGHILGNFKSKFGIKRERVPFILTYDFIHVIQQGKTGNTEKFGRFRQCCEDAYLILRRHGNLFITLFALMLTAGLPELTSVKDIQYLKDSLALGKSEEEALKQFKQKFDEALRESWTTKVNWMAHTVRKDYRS
structure (smiles),measurement,setting,value
C[C@H]1COCCN1c1nc(-c2cnc(N)cc2F)cc(C2(S(C)(=O)=O)CC2)n1,inhibition in vivo at 3.75 mg/kg,HT-29 [1],54.4%
same,IC50,MCF7,11 nM
same,IC50,Cytochrome P450 2C8,> 10000 nM
same,IC50,[2],10 to 20 nM
same,CLint scaled,[3],40 to 140 mL/min/kg
same,IC50,Cytochrome P450 3A4,> 10000 nM
same,IC50,Cytochrome P450 2C9,> 10000 nM
same,IC50,[4],46 nM
same,IC50,[5],196 nM
same,IC50,Cytochrome P450 1A2,> 10000 nM
same,CLint scaled,[6],5 to 16 mL/min/kg
same,Papp B→A at 1.5 h,[7],> 10 ×10⁻⁶ cm/s
same,half-life,[8],2.87 h
same,inhibition in vivo at 7.5 mg/kg,HT-29 [9],72.9%
same,inhibition,[10],Active
same,IC50,HUVEC,108 nM
same,Tmax,[11],0.25 h
same,AUC(0-t),[12],10400 ng·h/mL
same,Papp A→B at 1.5 h,[13],> 10 ×10⁻⁶ cm/s
same,Cmax,[14],2980 ng/mL
same,IC50,[15],15 nM
same,IC50,Cytochrome P450 2C19,> 10000 nM
same,efflux ratio at 1.5 h,[16],0.66
same,IC50,Cytochrome P450 2B6,> 10000 nM
same,IC50,[17],11 nM
same,Activity,Mus musculus,15%
same,IC50,[18],> 30000 nM
same,IC50,[19],11 nM
same,IC50,PI3K p110 beta/p85 alpha,376 nM
